Results from different studies.
Each line is one published result; the experiments were not run side by side.
Target: Ephrin type-B receptor 3 (EPHB3, Homo sapiens, UniProt P54753)
Sequence (P54753 34-998, as in one of the studies): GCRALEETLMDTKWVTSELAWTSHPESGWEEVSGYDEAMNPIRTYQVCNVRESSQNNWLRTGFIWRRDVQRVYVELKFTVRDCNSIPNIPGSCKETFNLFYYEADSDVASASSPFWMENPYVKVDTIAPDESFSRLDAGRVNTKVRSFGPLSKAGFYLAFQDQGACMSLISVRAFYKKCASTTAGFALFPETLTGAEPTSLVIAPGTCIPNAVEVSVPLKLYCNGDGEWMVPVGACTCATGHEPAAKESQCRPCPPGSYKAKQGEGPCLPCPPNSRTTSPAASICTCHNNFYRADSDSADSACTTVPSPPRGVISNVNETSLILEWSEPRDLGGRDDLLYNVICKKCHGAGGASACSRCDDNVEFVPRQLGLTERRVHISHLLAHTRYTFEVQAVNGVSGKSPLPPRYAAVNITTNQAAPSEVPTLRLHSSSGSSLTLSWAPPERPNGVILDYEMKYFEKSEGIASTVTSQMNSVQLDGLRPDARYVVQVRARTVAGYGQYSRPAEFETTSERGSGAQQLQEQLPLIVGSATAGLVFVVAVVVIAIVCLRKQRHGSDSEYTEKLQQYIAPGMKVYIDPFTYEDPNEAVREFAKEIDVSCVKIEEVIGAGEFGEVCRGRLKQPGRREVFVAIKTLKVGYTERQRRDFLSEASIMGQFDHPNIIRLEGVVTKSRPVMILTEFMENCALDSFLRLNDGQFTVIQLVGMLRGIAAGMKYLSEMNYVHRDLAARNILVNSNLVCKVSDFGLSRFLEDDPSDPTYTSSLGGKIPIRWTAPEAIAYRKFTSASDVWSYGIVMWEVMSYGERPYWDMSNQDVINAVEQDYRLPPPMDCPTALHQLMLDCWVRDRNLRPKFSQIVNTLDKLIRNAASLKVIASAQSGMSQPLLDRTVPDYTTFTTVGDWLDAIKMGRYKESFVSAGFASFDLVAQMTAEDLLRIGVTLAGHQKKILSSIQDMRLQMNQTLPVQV

COc1cc(Nc2ncc(F)c(Nc3ccc4c(n3)NC(=O)C(C)(C)O4)n2)cc(OC)c1OC gave an inhibition of 0% (binding; 10 µM).
COc1ncccc1-c1cnn2ccc(N3CCN(C(=O)OC(C)C)CC3)nc12 gave a remaining binding of 100% (binding, competition with immobilised ligand; 1 µM).
For Cn1cc(-c2cc(F)cc(N3CCn4c(cc5c4CCCC5)C3=O)c2CO)cc(Nc2ccc(N3CCN(C4COC4)CC3)cn2)c1=O, the inhibition was 7% (enzyme activity, inhibitor; 0.1 µM).
The remaining activity of CC(C)(C)c1cc(C=C(C#N)C#N)cc(Br)c1O is reported as 107% (enzyme activity, inhibitor; 0.5 µM).
The remaining binding of Cn1cncc1[C@](O)(COc1ccc(C#N)cc1-c1ccc(OC(F)(F)F)cc1)c1ccc(C#N)cc1 is reported as 100% (cell-free assay, competition with immobilised ligand; 1 µM).
O=c1[nH]c2ccccc2n1C1CCN(Cc2ccc(-c3[nH]c4cc5ncnc5cc4nc3-c3ccccc3)cc2)CC1 has a remaining signal of 104% (cell-free assay; 0.5 µM).
N#CC1(c2ccccn2)CCN(Cc2cc(C(=O)O)c(=O)n3ccccc23)CC1 gave a remaining binding of 92% (cell-free assay, competition with immobilised ligand; 1 µM).
With Cn1cc(-c2cccc(N3CCc4c(sc5c4CC(C)(C)C5)C3=O)c2CO)cc(Nc2ccncn2)c1=O the inhibition was 1% (enzyme activity, inhibitor; 1 µM).
Cc1nn(C)cc1-c1nc2c(N3CCN(Cc4ccc(Cl)cc4)CC3)c(Cl)cnc2[nH]1 has a remaining binding of 77% (binding, competition with immobilised ligand; 1 µM).
